Data set [1] in a line: Cytotoxicity against rat neuronal cells at 10 uM after 24 hrs. Format: cell-based. As to conditions: neuron. An outline of the steps: (§1)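 Neuronal cultures given compound alone (10 µM) or DMSO vehicle. Viability read at 24 h and after 72 h. Percentage surviving neurons taken from three separate experiments, mean ± SE.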
Data set [2] relates to SK-BR-3. The data set is described as follows: Antiproliferative activity against SKBR3 cells. As to conditions: Homo sapiens. The data set is classed as functional, cell-based. An outline of the steps: (§2)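 MCF-7 and SkBr3 cells incubated with compound over a range of concentrations up to 100 µM. Viable cells quantitated by MTS/PMS assay. Triplicate wells per experiment, three independent experiments; IC50 from dose–response, values as means ± SE.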

Data set [3] deals with MCF7. The data set is described as follows: Antiproliferative activity against MCF7 cells. The data set is classed as functional, cell-based. Particulars: Homo sapiens. An outline of the steps: as §2
For data set [4], the system named is SK-BR-3. The data set is described as follows: Antiproliferative activity against SKBR3 cells upto 100 uM. Format: functional, cell-based. Particulars: Homo sapiens. In outline:
as §2

Data set [5] has as its system MCF7. The data set is described as follows: Antiproliferative activity against MCF7 cells upto 100 uM. The data set is classed as functional, cell-based. As to conditions: Homo sapiens. In outline:
as §2

Data set [6] has as its system Cortical neurone. The data set is described as follows: Inhibition of beta-amyloid (1-42)-induced toxicity in embryonic rat brain primary cortical neurons after 48 hrs. The data set is classed as functional, tissue-based. An outline of the steps: (§3)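 Primary cortical neurons pretreated with compound at a series of concentrations, then challenged with Aβ25–35 (10 µM), or Aβ1–42 in fewer cultures. Neurons labelled with calcein-AM (live) and propidium iodide (dead) and counted in several fields by fluorescence microscopy. EC50 taken from percentage survival.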

In data set [7] the test system is Cortical neurone. The data set is described as follows: Inhibition of beta-amyloid (25-35)-induced toxicity in embryonic rat brain primary cortical neurons after 48 hrs. Format: functional, tissue-based. In outline: as §3
Data set [8] has as its system Cerebral cortex neuron. The data set is described as follows: Increase in Hsp70 level in rat primary cortical neurons at 0.2 uM after 48 hrs. Format: functional, cell-based. In outline:
(§4)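 Primary cortical neurons incubated 48 h with compound, concentrations from 1 nM to 10 µM. Hsp70 levels measured against DMSO controls.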

The subject of data set [9] is Cerebral cortex neuron. The data set is described as follows: Increase in Hsp70 level in rat primary cortical neurons at 1 nM after 48 hrs relative to control. The data set is classed as functional, cell-based. In outline:
as §4

The nature of data set [10]: Cytotoxicity against rat neuronal cells at 10 uM after 72 hrs. Format: cell-based. Particulars: neuron. In outline:
as §1

Data set [11] relates to LNCaP. The data set is described as follows: Induction of Hsp90 protein in LNCap cells expressing mutated androgen receptor at 10 nM. Format: functional, cell-based. As to conditions: Homo sapiens. An outline of the steps:
(§5)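 LNCaP prostate cancer cells, which carry a mutated androgen receptor, exposed to compound from 10 nM upward. Hsp90 induction and loss of client proteins AR and AKT assessed.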

Data set [12] concerns LNCaP. The data set is described as follows: Degradation of Hsp90 client protein androgen receptor in LNCap cells upto 1 uM. Particulars: Homo sapiens. The data set is classed as functional, cell-based. In outline: as §5
Data set [13] has as its system LNCaP. The data set is described as follows: Degradation of Hsp90 client protein AKT in LNCap cells upto 1 uM. The data set is classed as functional, cell-based. Particulars: Homo sapiens. An outline of the steps:
as §5

In another data set the test system is BMEC. The data set is described as follows: Permeability across BMECs. Format: ADME, cell-based, Bos taurus. Particulars: cattle, TDE = time-dependent effect. An outline of the steps: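 Primary bovine BMEC monolayers mounted in a side-by-side diffusion chamber. Compound in the receiving chamber sampled over time, up to 90 min.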

The source made the active and inactive calls. The calls are words filed in the database; no cut-off is given here.

For `COC1=C2C[C@@H](C)C[C@H](OC)[C@H](O)[C@@H](C)/C=C(\C)[C@H](OC(N)=O)[C@@H](OC)/C=C\C=C(/C)C(=O)NC(=CC1=O)C2=O` [GELDANAMYCIN], the figures for the Activity entry (in [1]; in the data set with SK-BR-3 [2]; in the data set with MCF7 [3]) were “Active”, “Dose-dependent effect” and “Dose-dependent effect”, respectively.

For `CO[C@H]1[C@H](O)[C@@H](O)[C@H](Oc2ccc3cc(NC(C)=O)c(=O)oc3c2)OC1(C)C`, the result in the data set with SK-BR-3 [4], in the data set on MCF7 [5], in the data set on LNCaP [12] and in the data set with LNCaP [13] was inactive. Besides, the outcome in the data set on Cortical neurone [6], in the data set with Cortical neurone [7], in the data set with Cerebral cortex neuron [8], in the data set with Cerebral cortex neuron [9] and with LNCaP [11] was Active. Further, the Activity result in [10] is “Not Active”; in the data set on BMEC, “tde”.

Values taken from ChEMBL document CHEMBL1148860, “A non-toxic Hsp90 inhibitor protects neurons from Abeta-induced toxicity” (Bioorg Med Chem Lett, 2007).
